Assay results as given in ChEMBL document CHEMBL4368872, “Synthesis and anticonvulsant activity of phenoxyacetyl derivatives of amines, including aminoalkanols and amino acids” (Medchemcomm, 2018).
Active and inactive are the calls of the source. The rule behind the calls is not given here.

What was measured:
Mus musculus [1] = assay: Anticonvulsant activity in CF-1 mouse model of subcutaneous pentylenetetrazole-induced seizure assessed as reduction in convulsions at 300 mg/kg, ip measured at 0.5 hrs post dose; type: functional, organism-based
Procedure, shortened: (§1)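 Mice dosed i.p., then given pentylenetetrazole 85 mg/kg in 0.9% NaCl s.c. into the posterior midline of the neck. Seizures watched for at least 30 min. Scored as protected / tested at 0.5 and 4 h.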

Salmonella typhimurium [2] = assay: Antimutagenic activity against Salmonella typhimurium TA1535 assessed as inhibition of NaN3-induced mutation at 250 ug/plate preincubated for 30 mins followed by top agar addition and measured after 48 hrs in presence of liver S9 fraction by Ames test relative to control; type: organism-based; details: salmonella enterica subsp. enterica serovar typhimurium, s9, 48 h
Mus musculus [3] = assay: Anticonvulsant activity in CF-1 mouse model of maximal electroshock-induced seizure assessed as suppression of tonic hind limb extension at 100 mg/kg, ip measured at 0.5 hrs post dose; type: functional, organism-based
Procedure, shortened: (§2)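 Mice dosed i.p. and given maximal electroshock at 50 mA. Read-out is protection, reported as number protected / number tested at 0.25, 0.5, 1 and 4 h after dosing.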

[4] = Retention time of the compound in rat liver microsomes by LC-MS/MS analysis; type: ADME, Microsome
[5] = Neurotoxicity in CF-1 mouse at 100 mg/kg, ip measured after 0.5 hrs by rotarod test; type: toxicity, organism-based; details: in vivo
Procedure, shortened: (§3)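 Mice dosed i.p. were placed on a 1 in. knurled rod turning at 6 rpm. Toxicity was scored as failure to keep balance for at least 1 min, i.e. falling off three or more times. Results are reported as animals showing toxicity / animals tested at each time point.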

[6] = Mutagenicity in Salmonella typhimurium TA100 assessed as mutagenicity index at 50 to 500 ug/plate preincubated for 30 mins followed by top agar addition and measured after 48 hrs in presence of liver S9 fraction by Ames test; type: toxicity, subcellular; details: salmonella enterica subsp. enterica serovar typhimurium, s9, 48 h
Procedure, shortened: (§4)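 Ames plate incorporation in S. typhimurium TA100 or TA1535, with or without S9. Overnight culture, compound in DMSO (50–500 µg per plate) and buffer or S9 mix preincubated 30 min at 37 °C, then top agar on glucose minimal agar. Incubated 48 h at 37 °C, revertants counted in triplicate. Vehicle negative control; NaN3 (−S9) and 2AA (+S9) positive controls. MI = revertants with compound / negative-control revertants; MI ≥ 2 with dose-response counts as positive.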

[7] = Neurotoxicity in Sprague-Dawley rat at 30 mg/kg, po measured after 0.25 hrs by rotarod test; type: toxicity, organism-based; details: in vivo
Procedure, shortened: (§5)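 Rat neurotoxicity after i.p. or p.o. dosing was scored as animals impaired / animals tested at each time point. For p.o. dosing, TD50 was obtained by probit analysis.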

[8] = Neurotoxicity in CF-1 mouse at 100 mg/kg, ip measured after 4 hrs by rotarod test; type: toxicity, organism-based; details: in vivo; procedure, shortened: as §3
Salmonella typhimurium [9] = assay: Antimutagenic activity against Salmonella typhimurium TA100 assessed as inhibition of NaN3-induced mutation at 500 ug/plate preincubated for 30 mins followed by top agar addition and measured after 48 hrs in presence of liver S9 fraction by Ames test relative to control; type: organism-based; details: salmonella enterica subsp. enterica serovar typhimurium, s9, 48 h
Mus musculus [10] = assay: Anticonvulsant activity in CF-1 mouse model of maximal electroshock-induced seizure assessed as suppression of tonic hind limb extension at 30 mg/kg, ip measured at 0.5 hrs post dose; type: functional, organism-based; procedure, shortened: as §2
Mus musculus [11] = assay: Anticonvulsant activity in CF-1 mouse model of subcutaneous pentylenetetrazole-induced seizure assessed as reduction in convulsions at 30 mg/kg, ip measured at 4 hrs post dose; type: functional, organism-based; procedure, shortened: as §1
Salmonella typhimurium [12] = assay: Antimutagenic activity against Salmonella typhimurium TA1535 assessed as inhibition of NaN3-induced mutation at 100 ug/plate preincubated for 30 mins followed by top agar addition and measured after 48 hrs in presence of liver S9 fraction by Ames test relative to control; type: organism-based; details: salmonella enterica subsp. enterica serovar typhimurium, s9, 48 h
Rattus norvegicus = assay: Anticonvulsant activity in Sprague-Dawley rat model of maximal electroshock-induced seizure assessed as suppression of tonic hind limb extension at 30 mg/kg, po measured at 2 hrs post dose; type: functional, organism-based
Procedure, shortened: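 Rats given 30 mg/kg p.o. and tested by maximal electroshock at 150 mA. Scored as number protected / number tested (4 per group) at 0.25, 0.5, 1, 2 and 4 h after dosing.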

Mus musculus [13] = assay: Anticonvulsant activity in CF-1 mouse model of maximal electroshock-induced seizure assessed as suppression of tonic hind limb extension at 300 mg/kg, ip measured at 0.5 hrs post dose; type: functional, organism-based; procedure, shortened: as §2
Mus musculus [14] = assay: Anticonvulsant activity in CF-1 mouse model of subcutaneous pentylenetetrazole-induced seizure assessed as reduction in convulsions at 100 mg/kg, ip measured at 4 hrs post dose; type: functional, organism-based; procedure, shortened: as §1
[15] = Neurotoxicity in CF-1 mouse at 300 mg/kg, ip measured after 4 hrs by rotarod test; type: toxicity, organism-based; details: in vivo; procedure, shortened: as §3
[16] = Neurotoxicity in Sprague-Dawley rat at 30 mg/kg, po measured after 4 hrs by rotarod test; type: toxicity, organism-based; details: in vivo; procedure, shortened: as §5
Salmonella typhimurium [17] = assay: Antimutagenic activity against Salmonella typhimurium TA100 assessed as inhibition of NaN3-induced mutation at 100 ug/plate preincubated for 30 mins followed by top agar addition and measured after 48 hrs in presence of liver S9 fraction by Ames test relative to control; type: organism-based; details: salmonella enterica subsp. enterica serovar typhimurium, s9, 48 h
[18] = Intrinsic clearance in rat liver microsomes at 20 uM preincubated for 15 mins followed by NADPH generating system addition and measured after 5 to 60 mins by LC-MS/MS analysis; type: ADME, Microsome; details: read-out: CLH
Procedure, shortened: (§6)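 Test compound at 20 µM preincubated 15 min with male rat liver microsomes (0.4 mg ml⁻¹) in 100 mM potassium phosphate, pH 7.4. Started with NADP⁺ (3.4 mM), glucose 6-phosphate (7.7 mM) and G6PDH (0.6 U ml⁻¹). Run 5–60 min at 37 °C in duplicate, stopped with cold perchloric acid plus internal standard, supernatant analysed by LC-MS/MS. Half-life and Cl_int derived by literature methods.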

[19] = Neurotoxicity in CF-1 mouse at 30 mg/kg, ip measured after 4 hrs by rotarod test; type: toxicity, organism-based; details: in vivo; procedure, shortened: as §3
[20] = Neurotoxicity in Sprague-Dawley rat at 100 mg/kg, ip measured after 1 hr by rotarod test; type: toxicity, organism-based; details: in vivo; procedure, shortened: as §5
Salmonella typhimurium [21] = assay: Antimutagenic activity against Salmonella typhimurium TA100 assessed as inhibition of NaN3-induced mutation at 250 ug/plate preincubated for 30 mins followed by top agar addition and measured after 48 hrs in presence of liver S9 fraction by Ames test relative to control; type: organism-based; details: salmonella enterica subsp. enterica serovar typhimurium, s9, 48 h
Mus musculus [22] = assay: Anticonvulsant activity in CF-1 mouse model of maximal electroshock-induced seizure assessed as suppression of tonic hind limb extension at 100 mg/kg, ip measured at 1 hr post dose; type: functional, organism-based; procedure, shortened: as §2
[23] = Neurotoxicity in CF-1 mouse at 100 mg/kg, ip measured after 1 hr by rotarod test; type: toxicity, organism-based; details: in vivo; procedure, shortened: as §3
[24] = Half life in rat liver microsomes at 20 uM preincubated for 15 mins followed by NADPH generating system addition and measured by LC-MS/MS analysis; type: ADME, Microsome; procedure, shortened: as §6
[25] = Neurotoxicity in Sprague-Dawley rat at 100 mg/kg, ip measured after 0.5 hrs by rotarod test; type: toxicity, organism-based; details: in vivo; procedure, shortened: as §5
[26] = Mutagenicity in Salmonella typhimurium TA1535 assessed as mutagenicity index at 50 to 500 ug/plate preincubated for 30 mins followed by top agar addition and measured after 48 hrs in presence of liver S9 fraction by Ames test; type: toxicity, subcellular; details: salmonella enterica subsp. enterica serovar typhimurium, s9, 48 h; procedure, shortened: as §4

| SMILES | Activity (Mus musculus [1]) | inhibition (INH) (Salmonella typhimurium [2]) [%] | Activity (Mus musculus [3]) | Retention_time [4] [min] | Activity [5] | Activity index [6] | Activity [7] | Activity [8] | inhibition (INH) (Salmonella typhimurium [9]) [%] | Activity (Mus musculus [10]) | Activity (Mus musculus [11]) | inhibition (INH) (Salmonella typhimurium [12]) [%] | Activity (Rattus norvegicus) | Activity (Mus musculus [13]) | Activity (Mus musculus [14]) | Activity [15] | Activity [16] | inhibition (INH) (Salmonella typhimurium [17]) [%] | microsomal CLint at 20 µM [18] [µL/min/mg] | Activity [19] | other results |
| --- | --- | --- | --- | --- | --- | --- | --- | --- | --- | --- | --- | --- | --- | --- | --- | --- | --- | --- | --- | --- | --- |
| CCC(O)CNC(=O)COc1c(C)cccc1C (centres undefined) | inactive | 56 | inactive | 5.15 | Non-Toxic | 0.7 to 1.7 | Non-Toxic | Non-Toxic | 47 | inactive | inactive | 51 | inactive | Active | inactive | Non-Toxic | Non-Toxic | 26 | 57 | Non-Toxic | Activity [20]: Non-Toxic; inhibition (INH) (Salmonella typhimurium [21]): 11%; Activity (Mus musculus [22]): inactive; Activity [23]: Non-Toxic; half-life at 20 µM [24]: 0.507 h; Activity [25]: Toxic; Activity index [26]: 0.7 to 1.7 |
| Cc1cccc(C)c1OCC(=O)N[C@H](C)CO | inactive | 47 | inactive | 4.73 | Non-Toxic | 0.7 to 1.7 | Non-Toxic | Non-Toxic | 40 | inactive | inactive | 43 | inactive | Active | inactive | Non-Toxic | Non-Toxic | 43 | 9.5 | Non-Toxic | Activity [20]: Non-Toxic; inhibition (INH) (Salmonella typhimurium [21]): 38%; Activity (Mus musculus [22]): inactive; Activity [23]: Non-Toxic; half-life at 20 µM [24]: 3.04 h; Activity [25]: Non-Toxic; Activity index [26]: 0.7 to 1.7 |
